# Experiments:
# [1] = target: 72 kDa type IV collagenase (Homo sapiens, UniProt P08253); experiment: Inhibition of human recombinant MMP2 using Mca-Lys-Pro-Leu-Gly-Leu-Dpa-Ala-Arg-NH2 as substrate by fluorescence plate reader analysis
# Outline: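 rhMMP2 activated with 1 mM APMA in assay buffer (50 mM Tris, 10 mM CaCl2, 150 mM NaCl, 0.05% Brij-35, pH 7.5), 37 °C, 1 h, then diluted to 248 ng/mL. Enzyme and test samples combined at ambient temperature; substrate (25 µM) added to start. Kinetic fluorescence at 320 nm excitation/405 nm emission; blank-subtracted duplicates; IC50 from six-point curves.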
# [2] = target: Matrix metalloproteinase-9 (Homo sapiens, UniProt P14780); experiment: Inhibition of human MMP9
# MCF7 = experiment: Cellular uptake in human MCF7 cells over-expressing MMP14 by confocal microscopy relative to control; format: ADME, cell-based
# Outline: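 MMP-14-overexpressing and parental MCF7 cells incubated with the conjugate at 37 °C and imaged by confocal microscopy, parental cells serving as comparison.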
# [3] = target: Matrix metalloproteinase-14 (Homo sapiens, UniProt P50281); experiment: Inhibition of human recombinant MMP14 using Mca-Lys-Pro-Leu-Gly-Leu-Dpa-Ala-Arg-NH2 as substrate by fluorescence plate reader analysis
# Outline: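 Enzyme and test samples combined at ambient temperature; substrate (20 µM) added to start. Kinetic read at 320/405 nm, substrate blank subtracted, duplicates, IC50 from six-point dose-response curves.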
# Chain of Matrix metalloproteinase-9 (P14780 whole entry): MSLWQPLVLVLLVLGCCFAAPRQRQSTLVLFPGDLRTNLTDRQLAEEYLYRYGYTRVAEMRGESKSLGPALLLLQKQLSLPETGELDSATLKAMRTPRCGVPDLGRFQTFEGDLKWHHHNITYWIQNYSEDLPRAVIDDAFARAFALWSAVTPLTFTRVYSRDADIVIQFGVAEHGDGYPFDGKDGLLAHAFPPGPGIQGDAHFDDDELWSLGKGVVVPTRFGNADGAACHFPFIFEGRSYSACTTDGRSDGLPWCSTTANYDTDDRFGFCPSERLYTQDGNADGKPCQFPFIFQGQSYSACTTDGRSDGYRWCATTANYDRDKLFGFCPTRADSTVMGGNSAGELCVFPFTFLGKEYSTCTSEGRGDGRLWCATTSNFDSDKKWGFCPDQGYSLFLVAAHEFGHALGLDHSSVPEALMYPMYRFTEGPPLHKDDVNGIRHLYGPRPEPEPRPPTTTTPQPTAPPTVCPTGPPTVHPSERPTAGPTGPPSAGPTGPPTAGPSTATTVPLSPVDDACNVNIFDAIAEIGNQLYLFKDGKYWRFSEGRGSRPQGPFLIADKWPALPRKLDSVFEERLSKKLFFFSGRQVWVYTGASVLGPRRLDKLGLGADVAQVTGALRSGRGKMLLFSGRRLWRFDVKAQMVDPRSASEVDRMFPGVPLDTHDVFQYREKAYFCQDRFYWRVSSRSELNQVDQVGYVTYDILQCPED
# Chain of 72 kDa type IV collagenase (P08253 whole entry): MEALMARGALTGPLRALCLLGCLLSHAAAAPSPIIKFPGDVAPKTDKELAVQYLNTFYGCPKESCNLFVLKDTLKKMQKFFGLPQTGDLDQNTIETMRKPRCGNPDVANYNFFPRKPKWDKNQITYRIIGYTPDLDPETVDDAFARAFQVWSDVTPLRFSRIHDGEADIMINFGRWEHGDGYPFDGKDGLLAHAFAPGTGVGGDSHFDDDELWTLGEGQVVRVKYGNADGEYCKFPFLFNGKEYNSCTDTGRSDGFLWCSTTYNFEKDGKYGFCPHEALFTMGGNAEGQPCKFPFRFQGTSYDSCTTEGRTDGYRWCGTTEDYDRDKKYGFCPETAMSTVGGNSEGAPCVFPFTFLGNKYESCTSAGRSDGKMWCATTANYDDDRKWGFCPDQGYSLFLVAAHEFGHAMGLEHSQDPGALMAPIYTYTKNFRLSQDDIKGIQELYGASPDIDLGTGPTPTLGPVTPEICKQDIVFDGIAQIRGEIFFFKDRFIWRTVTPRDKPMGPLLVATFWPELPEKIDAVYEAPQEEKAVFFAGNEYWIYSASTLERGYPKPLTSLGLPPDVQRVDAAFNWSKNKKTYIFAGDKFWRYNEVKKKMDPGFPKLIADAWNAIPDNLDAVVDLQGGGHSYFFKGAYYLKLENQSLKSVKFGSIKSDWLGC
SMILES,IC50 [1] [nM],IC50 [2] [nM],Drug uptake (MCF7),IC50 [3] [nM]
O=C(NO)C1(S(=O)(=O)c2ccc(Oc3ccc(OC(F)(F)F)cc3)cc2)CCN(C2CC2)CC1,< 1,,,
CC(C)(C)NC(=O)c1nc(N)c(C(=O)NCCC(=O)N2CCC(C(=O)NO)(S(=O)(=O)c3ccc(Oc4ccc(OC(F)(F)F)cc4)cc3)CC2)nc1N,5.1,4.1,,
Nc1nc(C(=O)N2CCC(C(=O)NO)(S(=O)(=O)c3ccc(Oc4ccc(OC(F)(F)F)cc4)cc3)CC2)c(N)nc1C(=O)N1CCCC1,< 1,< 1,,
CN(C)c1ncc(N2CCC(C(=O)NO)(S(=O)(=O)c3ccc(Oc4ccc(OC(F)(F)F)cc4)cc3)CC2)nc1C#N,1.6,< 1,,
N[C@@H](CCCCNC(=O)c1ccc2c(c1)C(=O)OC21c2ccc(O)cc2Oc2cc(O)ccc21)C(=O)N1CCC(C(=O)NO)(S(=O)(=O)c2ccc(Oc3ccc(OC(F)(F)F)cc3)cc2)CC1,< 1,< 1,Active,100
CC1(C)C(/C=C/C2=C(N3CCC(C(=O)NO)(S(=O)(=O)c4ccc(Oc5ccc(OC(F)(F)F)cc5)cc4)CC3)C(=C/C=C3/N(CCCCS(=O)(=O)O)c4ccccc4C3(C)C)/CCC2)=[N+](CCCCS(=O)(=O)[O-])c2ccccc21,2.8,1.6,,

# — ChEMBL document CHEMBL2429723, “Design and synthesis of MMP inhibitors with appended fluorescent tags for imaging and visualization of matrix metalloproteinase enzymes” (Bioorg Med Chem Lett, 2013)
